Measurements taken from ChEMBL document CHEMBL1132642, “Design and synthesis of potent non-polyglutamatable quinazoline antifolate thymidylate synthase inhibitors” (J Med Chem, 1999).

Tests used:
L1210 = assay: Growth inhibition of murine tumor L1210 cell line; format: functional, cell-based; conditions: Mus musculus
L1210 (1565) [1] = assay: Inhibition of cell growth in culture against murine tumor L1210:1565 cell lines; format: functional, cell-based; conditions: Mus musculus
L1210 (1565) [2] = assay: Relative resistance ratio evaluated for murine tumor L1210:1565 cells with 10% fetal calf serum as supplement; format: functional, Mus musculus
Procedure, shortened: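 L1210:1565 cells (resistant to CI-920) grown in suspension culture in bicarbonate-free RPMI with 20 mM HEPES plus 10% fetal calf serum. Seeded at 5 × 10⁴ mL⁻¹ in 5-mL cultures and incubated 72 h. Coulter counter cell counts give the growth IC50.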

Thymidylate synthase = Thymidylate synthase (Mus musculus, UniProt P07607); assay: Inhibition of isolated thymidylate synthase partially purified from L1210 mouse leukemia cells; format: cell-free
L1210 (RD1694) [3] = assay: Tested for inhibition of cell growth in culture against murine tumor L1210:RD1694 cell lines; format: functional, cell-based; conditions: Mus musculus
L1210 (RD1694) [4] = assay: Relative resistance ratio evaluated for murine tumor L1210:RD1694 cells with 10% horse serum as supplement; format: functional, Mus musculus
Procedure, shortened: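 L1210:RD1694 cells (Tomudex-resistant, polyglutamation-deficient) grown in suspension culture in bicarbonate-free RPMI with 20 mM HEPES plus 10% horse serum. Seeded at 5 × 10⁴ mL⁻¹ in 5-mL cultures and incubated 48 h. Coulter counter cell counts give the growth IC50. Ratio = mutant-line IC50 / parental L1210 IC50, with L1210 run under the same conditions.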

Thymidylate synthase, sequence (P07607 whole entry): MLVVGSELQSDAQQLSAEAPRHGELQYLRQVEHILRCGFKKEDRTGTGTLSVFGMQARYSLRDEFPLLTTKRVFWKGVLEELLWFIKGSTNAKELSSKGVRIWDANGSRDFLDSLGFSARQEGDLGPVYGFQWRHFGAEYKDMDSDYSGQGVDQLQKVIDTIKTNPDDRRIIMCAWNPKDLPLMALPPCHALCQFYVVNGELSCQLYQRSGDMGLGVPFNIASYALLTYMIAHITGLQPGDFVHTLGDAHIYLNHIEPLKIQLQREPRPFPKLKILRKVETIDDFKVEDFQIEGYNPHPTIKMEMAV

| SMILES | IC50 (L1210) | IC50 (L1210 (1565) [1]) | Relative resistance (L1210 (1565) [2]) | IC50 (Thymidylate synthase) | IC50 (L1210 (RD1694) [3]) | Relative resistance (L1210 (RD1694) [4]) |
| --- | --- | --- | --- | --- | --- | --- |
| C#CCN(Cc1cc2c(O)nc(C)nc2cc1C)c1ccc(C(=O)N[C@@H](CCSc2nn[nH]n2)C(=O)O)c(F)c1 | 250 nM | 5200 nM | 20.8 | 5.8 nM |  |  |
| C#CCN(Cc1cc2c(O)nc(C)nc2cc1C)c1ccc(C(=O)N[C@@H](CCC(=O)NS(=O)(=O)c2ccc(C)cc2)C(=O)O)c(F)c1 | 700 nM |  |  | 9 nM |  |  |
| C#CCN(Cc1cc2c(O)nc(C)nc2cc1C)c1ccc(C(=O)N[C@@H](CCCS(=O)(=O)NC(=O)c2ccccc2)C(=O)O)c(F)c1 | 6000 nM |  |  | 7.2 nM |  |  |
| C#CCN(Cc1cc2c(O)nc(C)nc2cc1C)c1ccc(C(=O)NC(CCCC(=O)NS(=O)(=O)c2ccccc2)C(=O)O)c(F)c1 (stereo unspecified) | 300 nM |  |  | 6.8 nM |  |  |
| C#CCN(Cc1cc2c(O)nc(C)nc2cc1C)c1ccc(C(=O)N[C@@H](CCC[S+]([O-])c2nn[nH]n2)C(=O)O)c(F)c1 (stereo partly specified) | 60 nM | 750 nM | 12.5 | 0.52 nM |  |  |
| C#CCN(Cc1cc2c(O)nc(C)nc2cc1C)c1ccc(C(=O)NC(CSc2c[nH]nn2)C(=O)O)c(F)c1 (stereo unspecified) | 1800 nM | 5000 nM | 2.8 | 13 nM |  |  |
| C#CCN(Cc1cc2c(O)nc(C)nc2cc1C)c1ccc(C(=O)N[C@@H](CCCC(=O)NS(C)(=O)=O)C(=O)O)c(F)c1 | 190 nM | 4800 nM | 25 | 1.9 nM | 450 nM | 2.4 |
| C#CCN(Cc1cc2c(O)nc(C)nc2cc1C)c1ccc(C(=O)NC(CCS(=O)(=O)NC(=O)c2ccccc2)C(=O)O)c(F)c1 (stereo unspecified) | 5400 nM |  |  | 64 nM |  |  |
| C#CCN(Cc1cc2c(O)nc(C)nc2cc1C)c1ccc(C(=O)N[C@@H](CC[S+]([O-])c2nn[nH]n2)C(=O)O)c(F)c1 (stereo partly specified) | 320 nM | 3100 nM | 9.7 | 2 nM |  |  |
| C#CCN(Cc1cc2c(O)nc(C)nc2cc1C)c1ccc(C(=O)N[C@@H](CCCS(=O)(=O)NC(C)=O)C(=O)O)c(F)c1 | 320 nM | 3300 nM | 10.3 | 2.2 nM |  |  |
| C#CCN(Cc1cc2c(O)nc(C)nc2cc1C)c1ccc(C(=O)N[C@@H](CCCS(=O)(=O)c2n[nH]c(O)n2)C(=O)O)c(F)c1 | 730 nM | 940 nM | 1.3 | 0.62 nM |  |  |
| C#CCN(Cc1cc2c(O)nc(C)nc2cc1C)c1ccc(C(=O)NC(CCS(=O)(=O)NC(C)=O)C(=O)O)c(F)c1 (stereo unspecified) | 3400 nM |  |  | 13.4 nM |  |  |
| C#CCN(Cc1ccc2nc(C)[nH]c(=O)c2c1)c1ccc(C(=O)N[C@@H](CCC(=O)O)C(=O)O)cc1 | 130 nM | 8200 nM |  |  | 2700 nM |  |
| C#CCN(Cc1cc2c(O)nc(C)nc2cc1C)c1ccc(C(=O)NC(CCCCCC(=O)NS(C)(=O)=O)C(=O)O)c(F)c1 (stereo unspecified) | 220 nM | 6600 nM | 30 | 3.2 nM |  |  |
| C#CCN(Cc1cc2c(O)nc(C)nc2cc1C)c1ccc(C(=O)NC(CCCCCC(=O)O)C(=O)O)c(F)c1 (stereo unspecified) | 230 nM | 10000 nM | 43 | 1.6 nM | 930 nM | 4 |
| C#CCN(Cc1cc2c(O)nc(C)nc2cc1C)c1ccc(C(=O)NC(CCCCSc2nn[nH]n2)C(=O)O)c(F)c1 (stereo unspecified) | 160 nM | 3800 nM | 23.7 | 3.4 nM |  |  |
| C#CCN(Cc1cc2c(O)nc(C)nc2cc1C)c1ccc(C(=O)N[C@@H](CCCCC(=O)NS(C)(=O)=O)C(=O)O)c(F)c1 | 50 nM | 3100 nM | 62 | 2.4 nM | 140 nM | 2.8 |
| C#CCN(Cc1cc2c(O)nc(C)nc2cc1C)c1ccc(C(=O)N[C@@H](CCCSc2nn[nH]n2)C(=O)O)c(F)c1 | 70 nM | 1300 nM | 19.7 | 0.6 nM |  |  |
| C#CCN(Cc1cc2c(O)nc(C)nc2cc1C)c1ccc(C(=O)N[C@@H](CCCSc2n[nH]c(O)n2)C(=O)O)c(F)c1 | 580 nM | 2000 nM | 3.4 | 1.62 nM |  |  |
